This is a sample that favours compounds with a hit; in the whole collection about 0.77% have one here.
bIAP act: increases bovine intestinal alkaline phosphatase activity; purified bovine IAP, CDP-star luminescence, 30 min; hits give high values; fold of DMSO-control signal, blank-subtracted; AID 1016; activation factor at 20 µM; hit rate 0.17% among 200,000;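 active means activation factor of 2 or more at 20 µM, a signal rise over negative controls twice the positive control's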
hIAP activ: human IAP activation; activation factor at 10 µM; P09923; hit rate 0.16% among 330,000; purified human IAP, CDP-Star luminescence, 30 min; hits give high values; 1 = vehicle-only enzyme, 0 = enzyme-free background;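 active means activation factor of the enzyme at least 2-fold when tested at 20 µM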
Target sequence (P09923 whole entry, looked up): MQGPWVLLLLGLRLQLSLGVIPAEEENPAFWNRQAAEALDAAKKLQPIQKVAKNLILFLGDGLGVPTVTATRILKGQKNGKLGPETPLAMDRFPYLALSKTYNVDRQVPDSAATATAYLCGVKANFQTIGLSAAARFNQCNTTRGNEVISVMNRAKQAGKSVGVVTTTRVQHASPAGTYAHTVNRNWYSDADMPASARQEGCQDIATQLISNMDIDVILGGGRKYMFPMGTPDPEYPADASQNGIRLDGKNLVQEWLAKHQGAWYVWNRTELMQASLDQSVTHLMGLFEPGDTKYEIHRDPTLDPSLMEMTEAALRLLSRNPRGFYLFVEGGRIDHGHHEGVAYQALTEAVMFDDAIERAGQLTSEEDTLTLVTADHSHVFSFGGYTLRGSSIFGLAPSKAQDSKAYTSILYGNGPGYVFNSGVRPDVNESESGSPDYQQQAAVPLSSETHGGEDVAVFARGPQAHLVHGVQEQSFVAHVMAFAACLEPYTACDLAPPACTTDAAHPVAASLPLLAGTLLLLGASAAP
mIAP block: mouse IAP inhibition; purified mouse IAP, CDP-Star luminescence, 30 min; hit rate 0.2% among 330,000; inhibition, % at 10 µM;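 active means inhibition of at least 40% at 10 µM in the primary screen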;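 further: plate controls were DMSO with enzyme for no effect and no enzyme wells for full effect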
bIAP inhibitor: blocks bovine intestinal alkaline phosphatase activity; purified bovine IAP, CDP-star luminescence, 30 min; inhibition, % at 20 µM; 190,000 tested, under 10 active;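 active means over 50% inhibition of intestinal alkaline phosphatase at 20 µM in the single-dose screen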
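System: Purified bovine intestinal alkaline phosphatase (IAP) enzyme | Input: IAP diluted 1/65,000,000 in the well | Also added: CDP-star chemiluminescent phosphatase substrate, 30 µM final | Dosing: 20 µM single dose | Times: Enzyme reaction for 30 min at room temperature | Detection: Luminescence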
mIAP act: mouse IAP activation; muIAP, CDP-Star luminescence, 30 min; hits give high values; 1 = vehicle-only enzyme signal, 0 = enzyme-free wells; hit rate 0.24% among 330,000; activation factor at 10 µM;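 active means activation factor of at least 2 at 20 µM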
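Assay system: mouse IAP enzyme / Compound: DMSO-dissolved test compounds / Timing: 30 min, room temperature / Measured by: luminescence from enzymatic CDP-Star hydrolysis / Control set: DMSO-only wells, enzyme-free buffer wells as negative control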
hIAP inh: human IAP inhibition; P09923; hit rate 0.12% among 330,000; inhibition, % at 10 µM; purified IAP, CDP-Star luminescence, 30 min;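 active means inhibition reaching a set limit with compound at 10 µM in the primary screen, cut at about 35% in these data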;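 further: plate controls were DMSO wells with enzyme for no effect and no-enzyme buffer wells for full effect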
An asterisk follows results filed as active.

Results for COC(=O)c1ccc(NC(=O)Nc2ccc(OC)c(OC)c2)cc1 ?
bIAP act: 1.2; hIAP activ: 1.3; mIAP block: -57; bIAP inhibitor: -22; mIAP act: 1.6; hIAP inh: -32

Results for CN(C)c1ccc(N2C(=O)CSC2=S)cc1 ?
bIAP act: 0.9; hIAP activ: 0.9; mIAP block: 47*; bIAP inhibitor: 8; mIAP act: 0.53; hIAP inh: 10

What do the screens show for `COc1cccc(OCC(=O)NNC(=O)c2cccs2)c1`?
bIAP act: 1.1; hIAP activ: 0.96; mIAP block: 41*; bIAP inhibitor: -10; mIAP act: 0.59; hIAP inh: 4

What do the screens show for `COc1ccc2c(c1)CCCC21NC(=O)N(CC(=O)NCc2cccs2)C1=O` (configuration not stated)?
hIAP activ: 1.3; mIAP block: -6; mIAP act: 1.1; hIAP inh: -27

How did CC(C)c1ccc(N=C2N=C(N)c3ccccc32)cc1 do in these assays?
hIAP activ: 1; mIAP block: 14; mIAP act: 0.86; hIAP inh: -3

What do the screens show for `O=C(Nc1cccc(C(F)(F)F)c1)NC1CCN(S(=O)(=O)c2ccc(F)cc2)CC1`?
bIAP act: 0.9; hIAP activ: 0.93; mIAP block: -134; bIAP inhibitor: 12; mIAP act: 2.3*; hIAP inh: 7

Results for COc1cc(/C=C2\SC(=S)N(Nc3ccccc3)C2=O)cc(OC)c1OC ?
bIAP act: 0.9; hIAP activ: 0.95; mIAP block: 40*; bIAP inhibitor: 7; mIAP act: 0.6; hIAP inh: 5

Results for CC1(C)NC(=O)N(CC(=O)N2CCN(c3ccc([N+](=O)[O-])cc3)CC2)C1=O ?
hIAP activ: 0.89; mIAP block: 1; mIAP act: 0.99; hIAP inh: 11

What do the screens show for `COc1cccc(C(=O)N/N=C/C(Br)=C/c2ccccc2)c1`?
bIAP act: 1.2; hIAP activ: 0.92; mIAP block: 10; bIAP inhibitor: -17; mIAP act: 0.9; hIAP inh: 8

Results for COc1cccc(NC(=O)Nc2cc(NC(=O)Nc3cccc(OC)c3)c(C)nc2C)c1 ?
bIAP act: 0.9; hIAP activ: 1.2; mIAP block: -103; bIAP inhibitor: 9; mIAP act: 2*; hIAP inh: -19

Results for CCN(CC)CCCNC(=O)CNC(=S)N(CCCN1CCOCC1)Cc1cccs1 ?
bIAP act: 2.1*; hIAP activ: 1.1; mIAP block: -6; bIAP inhibitor: -112; mIAP act: 1.1; hIAP inh: -14

What do the screens show for `COc1ccccc1OCC(=O)NNC(=O)Nc1ccccc1`?
hIAP activ: 1; mIAP block: -4; mIAP act: 1; hIAP inh: -2

How did CC(C)(C)c1ccc(OCCNC(=S)Nc2ccccc2)cc1 do in these assays?
bIAP act: 0.9; hIAP activ: 0.98; mIAP block: -136; bIAP inhibitor: 8; mIAP act: 2.4*; hIAP inh: 2

What do the screens show for `CC(NC(=O)c1cc2c(s1)CS(=O)(=O)C2)c1ccccc1` (configuration not stated)?
hIAP activ: 0.87; mIAP block: 1; mIAP act: 0.99; hIAP inh: 13

How did Cc1nnc(NC(=O)Nc2cccc(Cl)c2)s1 do in these assays?
bIAP act: 0.9; hIAP activ: 1.1; mIAP block: 2; bIAP inhibitor: 6; mIAP act: 0.98; hIAP inh: -13

Results for Cc1ccc(C2(c3ccccc3)NC(=O)N(CC(=O)NCc3ccccc3)C2=O)cc1C (configuration not stated) ?
hIAP activ: 1; mIAP block: -13; mIAP act: 1.1; hIAP inh: -1

What do the screens show for `Cc1cccc([C@@H]2[C@@H]3C(=O)N(Cc4ccccc4)C(=O)[C@@H]3[C@]3(C)C(=O)N(c4ccc(C(F)(F)F)cc4)C(=O)N23)c1`?
hIAP activ: 1; mIAP block: 41*; mIAP act: 0.59; hIAP inh: 0

What do the screens show for `Cc1ccc(-n2ncc3c(N4CCCC(C)C4)ncnc32)c(C)c1` (configuration not stated)?
hIAP activ: 1.1; mIAP block: 44*; mIAP act: 0.56; hIAP inh: -11

How did Cc1ccc(C)c(CN2CCN(c3ncccn3)CC2)c1 do in these assays?
hIAP activ: 0.96; mIAP block: -6; mIAP act: 1.1; hIAP inh: 4

Results for COc1ccc(C(=O)N(C)CCCC2CCCC2)cc1OC1CCN(C(C)C)CC1 ?
hIAP activ: 1; mIAP block: -3; mIAP act: 1; hIAP inh: -2

Results for COc1ccc(S(=O)(=O)/N=C2/NC(=O)/C(=C/c3ccco3)S2)cc1 ?
bIAP act: 1.1; hIAP activ: 1.1; mIAP block: 57*; bIAP inhibitor: -5; mIAP act: 0.43; hIAP inh: -8

Results for CCOC(=O)C(CC)Sc1nc2c(c(=O)[nH]c(=O)n2C)n1CCc1ccccc1 (configuration not stated) ?
bIAP act: 2.8*; hIAP activ: 1.2; mIAP block: 18; bIAP inhibitor: -183; mIAP act: 0.82; hIAP inh: -16

How did COC(=O)c1cccc(NC(=O)Nc2ccc(Cl)cc2)c1 do in these assays?
hIAP activ: 1; mIAP block: -123; mIAP act: 2.2*; hIAP inh: 0

How did C/C=C\C(=O)Nc1cccc(C2=NOC3(C2)C[C@@H](C(N)=O)N(C(=O)c2ccccc2)C3)c1 (some centres not stated) do in these assays?
hIAP activ: 0.92; mIAP block: 44*; mIAP act: 0.56; hIAP inh: 8

Results for CCOC(=O)N1CCN(S(=O)(=O)c2c(C(=O)N3CCCCC3)c(C)n(C)c2C)CC1 ?
hIAP activ: 1.2; mIAP block: 6; mIAP act: 0.94; hIAP inh: -19

What do the screens show for `Cc1cc(O)c(CN(C)C)c2c1C(=O)/C(=C/c1ccco1)O2`?
hIAP activ: 1; mIAP block: 18; mIAP act: 0.81; hIAP inh: -4

What do the screens show for `CN(c1cccc(NC(=O)CN(c2ccc(Cl)c(Cl)c2)S(=O)(=O)c2ccccc2)c1)S(C)(=O)=O`?
bIAP act: 1; hIAP activ: 0.93; mIAP block: -53; bIAP inhibitor: -2; mIAP act: 1.5; hIAP inh: 7

Results for Nn1c(-c2ccccc2Cl)nnc1-c1ccccc1Cl ?
bIAP act: 2.6*; hIAP activ: 0.95; mIAP block: -1; bIAP inhibitor: -157; mIAP act: 1; hIAP inh: 5

What do the screens show for `c1ccc(-n2ncc3c2ncn2nnnc32)cc1`?
bIAP act: 1.1; hIAP activ: 1.2; mIAP block: -5; bIAP inhibitor: -7; mIAP act: 1; hIAP inh: -18

Source: PubChem BioAssay
